Experimental findings from ChEMBL document CHEMBL1155590, “Two novel cytotoxic benzofuran derivatives from Brazilian propolis” (2000) are described below.

Common to all, as to assay type: functional
Test [1] is described as follows: (§1) Cytotoxicity against mouse 26-L5 cells by MTT assay. To be noted: read-out: ED50 (the source's name). The method, boiled down:
(§2)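 MTT viability read-out, run by a previously described method. Cells were highly liver-metastatic murine colon 26-L5 carcinoma and human HT-1080 fibrosarcoma.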
On the technique in general: Tetrazolium dyes change colour on reduction, which living cells bring about.

For the next test, the system named is HT-1080. Nature of the test: Cytotoxicity against human HT1080 cells by MTT assay. To be noted: for EC50: read-out: ED50 (the source's name). In a few lines:
as §2

The species named for a further test is Mus musculus. The description is as §1. In a few lines: as §2

The structures appear in SMILES notation. In brackets after ≈: the same amount, converted by molar mass.

Regarding `COc1ccc(-c2oc3cc(O)cc(O)c3c(=O)c2OC)cc1` [ERMANIN], the EC50 (in test [1]; in the test with HT-1080) was below 8 µg/mL each time.
As to `COc1ccc(-c2oc3cc(O)c(OC)c(O)c3c(=O)c2O)cc1` [BETULETOL], the EC50 (in test [1]; in the test on HT-1080) was below 8 µg/mL in each case.
As for `COc1cc([C@@H]2c3c(oc4cc(C(C)=O)c(O)cc34)C(=O)C[C@H]2COC(C)=O)ccc1O` [PROPOLIS-BENZOFURAN B], the EC50 in test [1] was 13.7 µg/mL (≈ 31.2 µM); with HT-1080 it was 43.2 µg/mL (≈ 98.5 µM).
Regarding `COc1cc([C@@H]2OC=C(c3cc4cc(O)c(C(C)=O)cc4o3)C[C@H]2COC(C)=O)ccc1O` [PROPOLIS-BENZOFURAN A], the figures for the EC50 (in test [1]; with HT-1080) were 12.4 µg/mL (≈ 27.4 µM) and 13.9 µg/mL (≈ 30.7 µM), respectively.
As to `C=C(C)C1Cc2cc(/C=C/C(=O)O)cc(CC=C(C)C)c2O1` (configuration not stated), the Activity result in the test filed under Mus musculus and in the test on HT-1080 was “Not toxic” each time.
`COc1ccc(-c2oc3cc(O)cc(O)c3c(=O)c2O)cc1` [KAEMPFERIDE]: the EC50 (in test [1]; in the test with HT-1080) was below 8 µg/mL each time.
